According to ChEMBL document CHEMBL1155078, “From phenothiazine to 3-phenyl-1,4-benzothiazine derivatives as inhibitors of the Staphylococcus aureus NorA multidrug efflux pump” (J Med Chem, 2008):
Values after ≈ are worked out from the molar mass of the structure shown. Active and inactive are the calls of the source. No cut-off for these calls is given here.

Tests used:
Staphylococcus aureus [1] = test: Antibacterial activity against wild type Staphylococcus aureus ATCC 25923 by microdilution technique; format: functional
Procedure, shortened: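 MICs determined in duplicate by broth microdilution following CLSI guidelines.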

[2] = target: T1, Quinolone resistance protein NorA (Staphylococcus aureus) (UniProt P0A0J7); test: Inhibition of NorA pump-mediated ethidium bromide efflux in Staphylococcus aureus K1199B at 50 uM by fluorimetric analysis
T1 sequence (whole entry): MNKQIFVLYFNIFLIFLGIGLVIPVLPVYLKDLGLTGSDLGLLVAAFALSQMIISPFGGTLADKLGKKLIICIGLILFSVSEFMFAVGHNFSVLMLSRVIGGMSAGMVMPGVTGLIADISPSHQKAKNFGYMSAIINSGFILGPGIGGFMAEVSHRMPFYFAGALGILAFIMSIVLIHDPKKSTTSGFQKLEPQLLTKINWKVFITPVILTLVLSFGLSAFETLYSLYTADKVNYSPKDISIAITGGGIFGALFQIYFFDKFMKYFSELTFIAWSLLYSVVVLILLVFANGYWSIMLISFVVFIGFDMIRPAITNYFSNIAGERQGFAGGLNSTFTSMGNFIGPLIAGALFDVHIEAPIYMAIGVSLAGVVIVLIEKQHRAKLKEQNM
Procedure, shortened: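 Loss of ethidium bromide from norA-overexpressing S. aureus SA-1199B measured fluorometrically with test agent at 50 µM. Run in duplicate; read-out is the mean total efflux over a 5 min time course.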

Staphylococcus aureus [3] = test: Antibacterial activity against Staphylococcus aureus K1199B at 50 uM by microdilution technique; format: functional, organism-based
[4] = Lipophilicity, log P of the compound; format: physicochemical; details: octanol/water
[5] = target: T1, Quinolone resistance protein NorA (Staphylococcus aureus); test: Inhibition of NorA in Staphylococcus aureus ATCC 25923 assessed as fold reduction of ciprofloxacin MIC at 25 ug/mL by microdilution technique
Procedure, shortened: (§1)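 Ciprofloxacin MICs were measured in duplicate by broth microdilution following CLSI guidelines. They were determined alone and with scalar dilutions of freshly prepared test compound, which was added at the fixed concentration stated in the line. The result is the fold decrease in the ciprofloxacin MIC when compound is present.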

[6] = target: T1, Quinolone resistance protein NorA (Staphylococcus aureus); test: Inhibition of NorA overexpressing Staphylococcus aureus K2378 assessed as fold reduction of ciprofloxacin MIC at 6.25 ug/mL by microdilution technique; procedure, shortened: as §1
[7] = target: T1, Quinolone resistance protein NorA (Staphylococcus aureus); test: Inhibition of NorA overexpressing Staphylococcus aureus K2378 assessed as fold reduction of ciprofloxacin MIC at 12.5 ug/mL by microdilution technique; procedure, shortened: as §1
[8] = target: T1, Quinolone resistance protein NorA (Staphylococcus aureus); test: Inhibition of NorA overexpressing Staphylococcus aureus K2378 assessed as fold reduction of ciprofloxacin MIC at 25 ug/mL by microdilution technique; procedure, shortened: as §1
[9] = target: T1, Quinolone resistance protein NorA (Staphylococcus aureus); test: Inhibition of NorA deficient Staphylococcus aureus K1902 assessed as fold reduction of ciprofloxacin MIC at 25 ug/mL by microdilution technique
[10] = target: T1, Quinolone resistance protein NorA (Staphylococcus aureus); test: Inhibition of NorA deficient Staphylococcus aureus K1902 assessed as fold reduction of ciprofloxacin MIC at 12.5 ug/mL by microdilution technique
Staphylococcus aureus [11] = test: Antibacterial activity against norA expressing Staphylococcus aureus K1902 by microdilution technique
Staphylococcus aureus [12] = test: Antibacterial activity against norA deficient Staphylococcus aureus K2378 by microdilution technique
Staphylococcus aureus [13] = test: microbe, parasite or virus in culture; details: ATCC 25923

| Compound | MIC (Staphylococcus aureus [1]) | inhibition [2] | Activity (Staphylococcus aureus [3]) | logP [4] | fold change (FC) [5] | fold change (FC) [6] | fold change (FC) [7] | fold change (FC) [8] | fold change (FC) [9] | fold change (FC) [10] | MIC (Staphylococcus aureus [11]) | MIC (Staphylococcus aureus [12]) | MIC (Staphylococcus aureus [13]) |
| --- | --- | --- | --- | --- | --- | --- | --- | --- | --- | --- | --- | --- | --- |
| O=[N+]([O-])c1ccc(C2=Nc3cc(C(F)(F)F)ccc3SC2)cc1 | 32 µg/mL (≈ 94.6 µM) | 69.7% | inactive | 3.9 | > 8 | 8 | 16 | > 32 | 2 | 2 |  |  |  |
| COc1ccc(C2=Nc3ccccc3SC2)cc1OC | 128 µg/mL (≈ 449 µM) | 22.8% | inactive |  | 4 | 2 | 4 | 16 | 2 |  |  |  |  |
| COC(=O)[C@H]1[C@H]2C[C@@H]3c4[nH]c5cc(OC)ccc5c4CCN3C[C@H]2C[C@@H](OC(=O)c2cc(OC)c(OC)c(OC)c2)[C@@H]1OC [RESERPINE] | 128 µg/mL (≈ 210 µM) |  |  | 4 | 2 |  |  | 4 | 2 |  |  |  |  |
| COc1ccc(C2CSc3ccccc3N2)cc1 (configuration not stated) | > 128 µg/mL | 10.4% | inactive |  | 2 | 4 | 4 | 8 |  |  |  |  |  |
| Fc1ccc(C2=Nc3ccccc3SC2)cc1 | 64 µg/mL (≈ 263 µM) | 0% | inactive | 3.2 | 4 | 2 | 2 | 16 | 2 |  |  |  |  |
| COc1ccccc1C1=Nc2ccccc2SC1 | 64 µg/mL (≈ 251 µM) | 0% | inactive | 2.9 | 4 |  |  | 8 |  |  |  |  |  |
| O=S1(=O)C=C(c2ccc(Cl)cc2)Nc2ccccc21 | 128 µg/mL (≈ 439 µM) |  |  |  | 4 |  |  | 2 |  |  |  |  |  |
| c1ccc(C2=Nc3ccccc3SC2)cc1 | > 512 µg/mL | 0% | inactive | 3 | 8 |  |  |  |  |  |  |  |  |
| CSc1ccc(C2CSc3ccccc3N2)cc1 (configuration not stated) | > 128 µg/mL | 28.2% | inactive | 4.5 | > 8 | 8 | 8 | 16 |  |  |  |  |  |
| CCCOc1ccc(C2=CSc3ccccc3N2C)cc1 | > 512 µg/mL | 0% | inactive |  |  |  |  | 4 |  |  |  |  |  |
| COc1ccc(C2=Nc3cc(C(F)(F)F)ccc3SC2)cc1 | 64 µg/mL (≈ 198 µM) |  |  |  | 2 |  |  | 8 |  |  |  |  |  |
| O=C(O)c1cn(C2CC2)c2cc(N3CCNCC3)c(F)cc2c1=O [CIPROFLOXACIN] |  |  |  |  |  |  |  |  |  |  | 0.12 µg/mL (≈ 0.362 µM) | 2 µg/mL (≈ 6.04 µM) | 0.5 µg/mL (≈ 1.51 µM) |
| CCCOc1ccc(C2=Nc3ccccc3SC2)cc1 | 128 µg/mL (≈ 452 µM) | 84.7% | inactive | 4 | > 8 |  |  | 4 |  |  |  |  |  |
| Clc1ccc(C2=Nc3ccccc3SC2)cc1 | 64 µg/mL (≈ 246 µM) |  |  |  | 4 |  |  | 4 | 4 |  |  |  |  |
| FC(F)(F)c1ccc2c(c1)N=C(c1ccccc1)CS2 | 32 µg/mL (≈ 109 µM) | 8.4% | inactive |  | 2 | 4 | 16 | 16 |  |  |  |  |  |
| COc1cc(C2=Nc3ccccc3SC2)cc(OC)c1OC | 32 µg/mL (≈ 101 µM) | 23.6% | inactive |  | 4 | 2 | 4 | 16 |  |  |  |  |  |
| COc1cccc(C2=Nc3ccccc3SC2)c1 | 64 µg/mL (≈ 251 µM) |  |  |  | 4 |  |  | 8 |  |  |  |  |  |
| Cc1ccc(C2=Nc3ccccc3SC2)cc1 | 64 µg/mL (≈ 267 µM) |  |  |  | 4 |  |  |  | 8 |  |  |  |  |
| CN(C)CCCN1c2ccccc2Sc2ccc(Cl)cc21 [CHLORPROMAZINE] | 128 µg/mL (≈ 401 µM) | 81% |  | 5.2 |  |  |  | 8 | > 4 |  |  |  |  |
| O=[N+]([O-])c1ccc(C2=Nc3ccccc3SC2)cc1 | > 128 µg/mL | 19.6% | inactive |  | 2 |  |  | 2 |  |  |  |  |  |
| COc1ccc(C2=Nc3ccccc3SC2)cc1 | > 512 µg/mL | 19.5% | inactive | 3.1 | > 8 | 2 | 4 | 16 |  |  |  |  |  |
| O=S1(=O)C=C(c2ccccc2)Nc2ccccc21 | 128 µg/mL (≈ 497 µM) |  |  |  | 2 |  |  | 2 |  |  |  |  |  |
| CC(C)CCOc1ccc(C2=Nc3ccccc3SC2)cc1 | > 128 µg/mL | 16.9% | inactive |  | 4 |  |  | 2 |  |  |  |  |  |
